Bioassay records as filed in PubChem.
This is a sample that favours compounds with a hit; in the whole collection about 3.7% have one here.
hERG protect = hERG rescue from dofetilide block, primary screen, cell-based, CHO-hERG, FluxOR thallium flux, dofetilide IC70; activation (rescue from dofetilide block), less the hit threshold, % at 10 µM; dofetilide IC70 present; hit rate 0.51% among 310,000; AID 1511, 2009;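 active = activation above the mean of controls blocked by dofetilide plus 5 SD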;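 note: thallium influx through hERG after potassium depolarization seen as dye fluorescence rise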
KCNK3 inh = human KCNK3 channel inhibitors, primary screen, CHO cells, FluxOR thallium flux, B-score. Potassium channel subfamily K member 3 (Homo sapiens), O14649. FluxOR fluorescence; hits give low values. AID 602410, 2012. B-score at 10 µM. hit rate 0.84% among 340,000;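 active = B-score under library mean minus 4 SD, starting fluorescence ratio at most library mean plus 5 SD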;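 note: more negative B-score means stronger inhibition of thallium flux through KCNK3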
KCNQ1 block = inhibitors of human KCNQ1 channel, primary screen, cell-based, thallium flux, high-throughput; Potassium voltage-gated channel subfamily KQT member 1 (Homo sapiens), P51787; CHO-K1 KCNQ1, FluxOR thallium flux fluorescence; hits give high values; B-score at 10 µM; hit rate 1.3% among 310,000; AID 2642, 2010;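 active = compounds whose thallium flux B-score, printed positive for inhibition, exceeds three library SD while starting fluorescence stays within three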;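 note: channel opened by potassium depolarization with thallium stimulus after 20 min compound exposure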
Target sequence (P51787 whole entry, looked up): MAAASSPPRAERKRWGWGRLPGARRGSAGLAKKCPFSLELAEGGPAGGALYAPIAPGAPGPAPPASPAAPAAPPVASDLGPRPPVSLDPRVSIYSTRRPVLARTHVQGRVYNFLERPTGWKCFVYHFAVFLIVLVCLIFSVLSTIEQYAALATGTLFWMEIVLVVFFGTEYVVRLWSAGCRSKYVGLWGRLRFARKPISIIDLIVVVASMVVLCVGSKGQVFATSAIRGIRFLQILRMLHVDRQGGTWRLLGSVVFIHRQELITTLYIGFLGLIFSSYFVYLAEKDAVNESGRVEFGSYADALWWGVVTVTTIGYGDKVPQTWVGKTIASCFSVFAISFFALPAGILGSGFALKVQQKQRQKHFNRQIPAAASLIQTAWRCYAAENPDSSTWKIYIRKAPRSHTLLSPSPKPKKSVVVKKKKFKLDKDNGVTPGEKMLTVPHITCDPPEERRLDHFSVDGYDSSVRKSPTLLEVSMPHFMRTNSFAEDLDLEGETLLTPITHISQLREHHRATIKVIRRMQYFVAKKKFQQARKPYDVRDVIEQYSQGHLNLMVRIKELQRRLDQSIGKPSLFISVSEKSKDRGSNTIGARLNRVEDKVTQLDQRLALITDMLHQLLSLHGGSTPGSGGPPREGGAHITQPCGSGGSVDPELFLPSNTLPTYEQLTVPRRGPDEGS
KCNQ1 pot = potentiators or activators of KCNQ1 channel, primary screen, cell-based, thallium flux, high-throughput | CHO-K1 KCNQ1, thallium flux FluxOR fluorescence; hits give high values | Potassium voltage-gated channel subfamily KQT member 1 (Homo sapiens), P51787 | AID 2648, 2010 | hit rate 0.35% among 310,000 | B-score at 10 µM;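 active = fluorescence ratio B-score, a plate-corrected score, at least three library SD, with initial intensity B-score within 5 SD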
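Doses: Single concentration per compound, DMSO matched to controls | Test system: KCNQ1-transfected CHO-K1 cells | Timing: 90 min dye loading and 20 min compound exposure, both at room temperature | Measured by: Kinetic FluxOR thallium fluorescence, 10-s 1-Hz baseline, 110-s post-stimulus read | Medium: Assay buffer with matched DMSO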
Kir21 inh = inhibitors of mouse Kir2.1 inward-rectifier potassium channel; hit rate 0.85% among 310,000; Inward rectifier potassium channel 2 (Mus musculus), P35561; HEK293-Kir2.1, FluxOR thallium flux fluorescence; hits give low values; B-score at 10 µM; AID 1672, 2009;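 active = fluorescence ratio B-score at or below minus 3 SD of library scores, with starting-brightness B-score within 2 SD, cut at about -4.2 in these data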;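 note: channel flux triggered by added potassium and thallium sulfate stimulus; B-score of peak minus minimum fluorescence over baseline after thallium stimulus; more negative B-score means stronger Kir2.1 block with less thallium influx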
KCNK9 inh = KCNK9 potassium channel inhibitors, primary screen, HEK293 cells, thallium flux. Potassium channel subfamily K member 9 (Homo sapiens), Q9NPC2. FluxOR thallium flux fluorescence; hits give low values. B-score at 10 µM. hit rate 1.2% among 310,000;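 active = ratio B-score over 3 SD below the library mean, with starting fluorescence within 5 SD of its mean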;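 note: negative B-score means less thallium flux so channel inhibition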
An asterisk follows results filed as active; i = inactive; . = no result given.

SMILES	hERG protect	KCNK3 inh	KCNQ1 block	KCNQ1 pot	Kir21 inh	KCNK9 inh
CC(=O)C1=C(c2cccc([N+](=O)[O-])c2)N(C(C)=O)n2c(C)nnc2S1	-17	i	7*	i	-1.1	i
O=C(NCc1cccnc1)C1CCC(CNS(=O)(=O)c2cccc3nsnc23)CC1 (stereo unspecified)	-6	i	i	i	-3.1	i
Cc1c(CCOC(=O)CC23CC4CC(CC(C4)C2)C3)sc[n+]1Cc1ccccc1	-17	i	7*	i	-1.8	i
CC(=O)C[C@H]1c2cc(C(F)(F)F)ccc2S(=O)(=O)N1C1CCCCC1	-2	i	i	10*	-2.4	i
CC(=O)OC1CCC2(C)C3CCC4(C)C(C(C)=O)CCC4C3CC3OC32C1 (stereo unspecified)	.	i	.	.	.	.
Cc1ccc(NC(=O)CNCc2cccs2)c(Br)c1	-5	i	i	i	-1.8	i
CNC[C@@H](Cc1ccccc1)NC[C@@H](CC1CCCCC1)NCCCc1ccccc1	-25	i	7*	i	-11*	-8.1*
Cc1ccc(C(=O)OCC(=O)Nc2ccccc2)cc1S(=O)(=O)N1CCCCC1	.	i	.	.	.	.
COc1ccc(NC(=O)CN2CCN(C3c4ccccc4-c4ccccc43)CC2)cc1	-15	i	i	8*	0.01	i
CC(C)(C)c1ccc(CN2C3=NCCCN3c3ccccc32)cc1	-23	i	11*	i	-3.9	i
COc1ccc(S(=O)(=O)N(C)C[C@H]2Oc3ccc(NC(=O)Nc4ccc5c(c4)OCO5)cc3C(=O)N([C@H](C)CO)C[C@@H]2C)cc1	.	i	.	.	.	.
CC(CC(=O)Nc1ccc(Cl)c([N+](=O)[O-])c1)c1ccccc1 (stereo unspecified)	-16	i	10*	i	-1.6	i
O=C(CC(CC(=O)c1ccccc1)c1ccncc1)c1ccccc1	.	i	.	.	.	.
COC(=O)[C@@]12CCCCN1[C@H](c1ccc(-c3ccc(F)cc3)c(OC)c1)[C@@H]1C(=O)N(C)C(=O)[C@@H]12	.	i	.	.	.	.
CS(=O)(=O)N(CC(=O)N1CCCC1)c1cc(C(F)(F)F)ccc1Cl	-20	i	i	i	0.42	i
O=C(Nc1nnc(-c2ccc3c(c2)CCCC3)o1)c1c(F)cccc1F	-11	i	i	i	-1.6	i
CC(C)COc1ccc(-c2nnc(-c3ccco3)o2)cc1	-4	i	i	i	0.03	i
CCCCN1CC(=O)N2[C@H](c3ccc(Cl)cc3)[C@@H]3C(=O)N(CC)C(=O)[C@@H]3[C@]2(C)C1=O	-8	i	i	i	-0.68	i
C[C@@H]1CN([C@@H](C)CO)C(=O)c2cc(NC(=O)CCC(F)(F)F)ccc2O[C@H]1CN(C)S(=O)(=O)c1ccc(Cl)cc1	.	i	.	.	.	.
O=C(COC(=O)COc1ccccc1Cl)Nc1ccccc1OC(F)F	4.9*	i	i	i	1.1	i
O=C(c1cc([N+](=O)[O-])ccc1Cl)N1CCN(c2ccccc2)CC1	-4	i	i	i	2	i
COc1ccc2c(c1OC)C(=O)OC2Nc1nc(-c2ccc(-c3ccccc3)cc2)cs1 (stereo unspecified)	-14	i	i	i	1.5	-7.1*
CC(=O)c1c(CSc2ccccc2)oc2ccc(O)c(CN(C)C)c12	-9	i	i	i	-6.5*	i
Cc1ccc(S(=O)(=O)NCC(C)n2nc(C)cc2C)cc1 (stereo unspecified)	1	i	i	i	-0.09	i
CC(C)CN(CC(C)C)S(=O)(=O)c1cc([N+](=O)[O-])ccc1N1CCCCCC1	0	i	7*	i	-2.2	i
Cc1noc(NS(=O)(=O)c2ccc(NC(=O)C34CC5CC(C3)CC(n3cnc(Br)n3)(C5)C4)cc2)c1C	-5	i	i	i	-0.01	i
O=C1NC(=S)S/C1=C\c1ccc2ccccc2c1	36*	i	i	49*	0.8	i
O=C(CCN1CCC(c2ccccc2)C1)c1ccccc1 (stereo unspecified)	-10	i	i	i	-0.59	i
COc1cc(NC(=O)c2ccc(C)cc2C)ccc1NC(=O)c1cccs1	-10	i	i	i	0.4	i
